Results taken from publication PMC6467801 (Journal of medicinal chemistry, 2018).

Tests used:
[1] = test system: cells; test: Acute toxicity in cells; format: cell-based
[2] = target: T1, full length SHP2 (Homo sapiens, UniProt Q06124); test: In vitro phosphatase activity assay, phospho-peptide substrate, Malachite Green; format: biochemical; conditions: for inhibition of SHP2 phosphatase activity (qualitative): phospho-peptide substrate
T1 sequence (Q06124 1-593): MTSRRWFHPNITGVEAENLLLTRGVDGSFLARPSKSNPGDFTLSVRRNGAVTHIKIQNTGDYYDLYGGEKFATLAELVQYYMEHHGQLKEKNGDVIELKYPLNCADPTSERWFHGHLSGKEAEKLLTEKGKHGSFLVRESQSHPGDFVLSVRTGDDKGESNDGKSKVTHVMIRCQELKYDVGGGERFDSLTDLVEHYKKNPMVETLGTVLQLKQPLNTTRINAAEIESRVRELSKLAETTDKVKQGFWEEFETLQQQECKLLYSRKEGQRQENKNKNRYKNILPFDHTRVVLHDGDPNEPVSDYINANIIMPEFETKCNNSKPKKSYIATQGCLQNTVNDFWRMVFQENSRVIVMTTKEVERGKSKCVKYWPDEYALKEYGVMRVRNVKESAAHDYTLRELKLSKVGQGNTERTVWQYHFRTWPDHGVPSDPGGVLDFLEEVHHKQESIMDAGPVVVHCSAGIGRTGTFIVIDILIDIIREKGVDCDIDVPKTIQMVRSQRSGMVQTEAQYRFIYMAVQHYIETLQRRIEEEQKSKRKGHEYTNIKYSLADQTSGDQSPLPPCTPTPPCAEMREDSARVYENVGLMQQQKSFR
Outline: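 Purified full-length SHP2 (0.1 μg) was preincubated with test compound for 30 min at room temperature in 25 mM Tris-HCl pH 7.4, 50 mM NaCl, 5 mM DTT, 2.5 mM EDTA. Phospho-peptide (also an N-SH2 activator) was added to 50 µM final and incubated 30 °C, 30 min. Freed phosphate was read by Malachite Green at OD620. Lineweaver-Burk used 0, 10, 20 μM; mean ± SD, three experiments.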

[3] = target: full length SHP1 (Homo sapiens, UniProt P29350); test: In vitro phosphatase activity assay, phospho-peptide substrate, Malachite Green; format: biochemical; conditions: data not shown
[4] = target: T2, full length WT SHP2 GST-fusion protein (Homo sapiens, UniProt Q06124); test: Fluorescence titration; format: binding; conditions: SHP2 3.0 µM, dose-dependent
T2 sequence (Q06124 1-593): T1 sequence (Q06124 1-593)
Outline: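 GST-fusion full-length WT SHP2 was held at 3.0 μM in 20 mM Tris-HCl, pH 7.5, and titrated with rising test compound. Excitation was 295 nm and emission was read 360–500 nm. Inhibitor-alone fluorescence was subtracted. Relative intensity was plotted against log molar concentration. Three independent experiments; mean ± SD of triplicates from one representative run.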

[5] = test system: H661 cells; test: Cell cycle analysis, propidium iodide staining and FACS; format: cell-based, human; conditions: 10 and 20 μM, 24 hours
Outline: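 H661 cells (PTPN11 N58S/+) were treated with test compound at 0, 10 or 20 μM, stained with propidium iodide and analysed by FACS. Profiles are representative of three independent experiments.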

[6] = test system: Ba/F3 cells; test: IL-3-induced signaling, immunoblotting of p-Erk, p-Akt, p-Jak2, p-Stat5; format: cell-based, murine; conditions: 4 hours pretreatment, IL-3 2.0 ng/mL, dose-dependent
Outline: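 Ba/F3 cells were starved overnight in serum- and cytokine-free RPMI1640, given test compound for 4 h, then stimulated with IL-3 2 ng/mL. Stimulation was 10 min for the dose series, or a time course at 20 µM. Cells were lysed in RIPA with NaF, Na3VO4 and protease inhibitors. 50 μg protein per lane went through SDS-PAGE and phospho-antibody immunoblotting with ECL. Blots were reprobed for total proteins. Three independent experiments.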

[7] = test system: myeloid progenitors from PTPN11 E76K/+ mice; test: Colony-forming unit assay, mouse bone marrow cells; format: cell-based; conditions: GM-CSF 1.0 ng/mL, 7 days, vs WT control cells
Outline: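 Bone marrow from Ptpn11E76K/+/Mx1-Cre+ and Ptpn11+/+/Mx1-Cre+ mice was plated at 2×10^4 cells/mL in 0.9% methylcellulose IMDM (30% FBS, glutamine, β-mercaptoethanol, GM-CSF 1.0 ng/mL) with graded test compound or DMSO. Cultures ran 7 days at 37 °C in 5% CO2. Myeloid colonies (CFU-GM, CFU-M) were counted and normalized to WT DMSO colonies. Mean ± SD of three independent experiments.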

[8] = test system: SHP2 (full length WT, E76K, PTP domain); test: Phosphatase assay with pNPP as the substrate; format: biochemical; conditions: 1 at 10 μM; any form of SHP2 protein
Outline: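 SHP2 enzyme (0.1 μg; full-length WT, E76K or PTP domain) was incubated with test compound for 15 min at 37 °C in 25 mM Tris-HCl pH 7.4, 50 mM NaCl, 5 mM DTT, 2.5 mM EDTA. pNPP was added to 0.9 mg/ml final and incubated a further 15 min at 37 °C. Read-out was OD405. Three independent experiments.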

[9] = test system: H596 cells (WT PTPN11); test: Lung cancer cell proliferation; format: cell-based, human; conditions: 48 hours, dose-dependent
Outline: (§1)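 Human lung cancer H661 (PTPN11 N58S/+) and H596 (WT PTPN11) cells were exposed to graded test compound for 48 hours, with DMSO controls. Cell number was measured by One Solution Cell Proliferation Assay kit. Three experiments; mean ± SD of triplicates from one representative experiment.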

[10] = test system: H661 cells (PTPN11 N58S); test: Lung cancer cell proliferation; format: cell-based, human; conditions: 48 hours, dose-dependent; more sensitive than H596
Outline: as §1

[11] = test system: myeloid blasts from JMML patients with the PTPN11 E76K/+ mutation; test: Colony-forming unit assay, JMML patient cells; format: cell-based, human; conditions: GM-CSF 1.0 ng/mL, 14 days
[12] = target: T3, His-tagged SHP2 (Homo sapiens, UniProt Q06124); test: Thermal shift assay; format: binding; conditions: 5, 10, 60 µM
T3 sequence (Q06124 1-593): T1 sequence (Q06124 1-593)
Outline: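 His-tagged SHP2 (1 µg) in 50 mM Tris-HCl pH 8.0, 500 mM NaCl, 50 mM imidazole was mixed with 5x Sypro Orange stock, 20 µl reaction. Test compound in DMSO was added to 5, 10 or 60 µM final; 1% DMSO served as control. Samples were heated 22–95 °C in 1 °C steps every 50 sec, and Tm was taken from melting curves. Mean ± SD of three independent experiments.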

[13] = test system: Ba/F3 cells; test: IL-3 dependent cell proliferation; format: cell-based, murine; conditions: IL-3 1.0 ng/mL, 48 hours
Outline: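 Cell numbers were read 48 hours after treatment with the One Solution Cell Proliferation Assay kit. Three experiments; mean ± SD of triplicates from one representative experiment.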

[14] = test system: mouse embryonic fibroblasts (WT, PTPN11 knockout, PTPN11 E76K/+); test: MEF proliferation; format: cell-based; conditions: 6 μM
Outline: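 Ptpn11 fl/fl and +/+ MEFs were infected with adeno-Cre, then treated with test compound at 6 μM or DMSO. Growth was measured at 24, 48 and 72 h with the One Solution Cell Proliferation kit, and SHP2 loss was confirmed by immunoblot. Ptpn11 E76K/+ and +/+ MEFs at 6 μM were counted with the same kit. Three experiments; mean ± SD of triplicates from one representative.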

Sequence of full length SHP1 (P29350 whole entry, the tested form may be a part): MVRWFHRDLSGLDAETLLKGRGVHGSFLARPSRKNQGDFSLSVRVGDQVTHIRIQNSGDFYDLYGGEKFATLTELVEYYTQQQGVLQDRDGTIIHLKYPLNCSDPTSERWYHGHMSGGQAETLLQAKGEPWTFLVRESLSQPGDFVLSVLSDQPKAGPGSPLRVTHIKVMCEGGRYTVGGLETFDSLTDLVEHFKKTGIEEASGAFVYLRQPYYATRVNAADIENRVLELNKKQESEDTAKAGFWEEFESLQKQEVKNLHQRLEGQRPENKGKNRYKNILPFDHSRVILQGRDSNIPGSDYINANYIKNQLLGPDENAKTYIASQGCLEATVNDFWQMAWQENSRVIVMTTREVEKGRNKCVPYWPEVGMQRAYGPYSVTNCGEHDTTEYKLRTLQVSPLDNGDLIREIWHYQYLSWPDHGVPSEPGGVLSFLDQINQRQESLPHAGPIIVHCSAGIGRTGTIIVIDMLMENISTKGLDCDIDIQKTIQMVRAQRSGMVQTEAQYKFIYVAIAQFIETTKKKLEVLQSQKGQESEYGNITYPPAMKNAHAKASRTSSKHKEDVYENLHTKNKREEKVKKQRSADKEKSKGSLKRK

CCOc1cc(O)c(C(=O)/C=C/c2ccc(Cl)cc2Cl)cc1CN1CCCCC1 [LY1]
toxicity in cells [1]: acute toxicity in cells

CCOc1cc(O)c(C(=O)/C=C/c2ccc(Cl)cc2Cl)cc1CN(CC)CC [LY3]
inhibition of SHP2 phosphatase activity (qualitative) [2]: good effects on SHP2
inhibition of SHP1 relative to SHP2 (qualitative) [3]: inhibited the SHP1 phosphatase to a similar extent

CCOc1cc(O)c(C(=O)/C=C/c2ccc(Cl)cc2Cl)cc1CN1CCNCC1C (stereo not drawn) [LY5]
inhibition of SHP2 phosphatase activity (qualitative) [2]: good effects on SHP2
inhibition of SHP1 relative to SHP2 (qualitative) [3]: inhibited the SHP1 phosphatase to a similar extent

CCOc1cc(O)c(C(=O)/C=C/c2ccc(Cl)cc2Cl)cc1CN1C[C@@H](O)C[C@@H]1C(C)=O [LY7]
toxicity in cells [1]: acute toxicity in cells

CCOc1cc(O)c(C(=O)/C=C/c2ccc(Cl)cc2Cl)cc1CN1CCC=C(n2c(=O)[nH]c3ccccc32)C1 [compound 1, (E)-1-(1-(5-(3-(2,4-dichlorophenyl)acryloyl)-2-ethoxy-4-hydroxybenzyl)-1,2,5,6-tetrahydropyridin-3-yl)-1H-benzo[d]imidazol-2(3H)-one]
quenching of SHP2 fluorescence [4]: strong quenching
cell cycle change [5]: pronounced G2/M arrest
IL-3-induced activation (phosphorylation) of Erk, Akt, Jak2, Stat5 [6]: inhibited
inhibition of colony-forming capability of SHP2 E76K-expressing progenitors [7]: much more sensitive than control cells
effect on capability of SHP2 to dephosphorylate pNPP [8]: did not affect
proliferation of H596 cells [9]: inhibited proliferation
proliferation of H661 cells [10]: inhibited proliferation
colony formation of JMML myeloid blasts [11]: exquisitely sensitive
shift in melting temperature (Tm) [12]: dose-dependent right shifts
type of inhibition (Lineweaver-Burk plot) ([2]; 0, 10, 20 μM, Vmax decreased, Km increased): mixed type inhibitor
inhibitory function in presence of Triton X-100 ([2]; 0.001% Triton X-100 in assay buffer): not decreased
inhibition of SHP2 in presence of Triton X-100 ([2]; 0.01% Triton X-100): diminished
inhibition of SHP2 phosphatase activity (qualitative) [2]: most active compound among the remaining compounds
1/SHP2 binding after extensive washing of enzyme-inhibitor complex ([2]; washing): stable
cell growth [13]: significantly suppressed cell growth
cell growth of PTPN11 E76K/+ MEFs [14]: significantly decreased cell growth
proliferation of WT MEFs ([14]; 24, 48, 72 hours): markedly decreased
proliferation of PTPN11-depleted MEFs ([14]; PTPN11 knockout): did not show a significant effect
